Source: ChEMBL document CHEMBL1132971, “New azolidinediones as inhibitors of protein tyrosine phosphatase 1B with antihyperglycemic properties” (J Med Chem, 2000)
Calls of active or inactive are those of the source. No cut-off for these calls is given here.

Legend:
[1] = test system: Mus musculus; test: Evaluated in vivo for their ability to decrease plasma glucose levels in diabetic C57BL/KsJ db/db mouse at a dose 100 mg/kg/day.; assay type: functional
In short: (§1)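 Diabetic db/db or ob/ob mice dosed orally once daily for 4 days. Plasma glucose and insulin reported as percent change from a vehicle-treated group. 4-6 mice per group. Significance set at p < 0.05 or p < 0.01 versus vehicle; NS means generally less than -15% change.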

[2] = target: T1, Tyrosine-protein phosphatase non-receptor type 1 (Mus musculus) (UniProt P35821); test: In vivo ability to decrease plasma glucose levels in diabetic C57BL/KsJ ob/ob mouse at a dose 100 mg/kg/day; assay type: functional, organism-based; in short: as §1
T1 sequence (whole entry): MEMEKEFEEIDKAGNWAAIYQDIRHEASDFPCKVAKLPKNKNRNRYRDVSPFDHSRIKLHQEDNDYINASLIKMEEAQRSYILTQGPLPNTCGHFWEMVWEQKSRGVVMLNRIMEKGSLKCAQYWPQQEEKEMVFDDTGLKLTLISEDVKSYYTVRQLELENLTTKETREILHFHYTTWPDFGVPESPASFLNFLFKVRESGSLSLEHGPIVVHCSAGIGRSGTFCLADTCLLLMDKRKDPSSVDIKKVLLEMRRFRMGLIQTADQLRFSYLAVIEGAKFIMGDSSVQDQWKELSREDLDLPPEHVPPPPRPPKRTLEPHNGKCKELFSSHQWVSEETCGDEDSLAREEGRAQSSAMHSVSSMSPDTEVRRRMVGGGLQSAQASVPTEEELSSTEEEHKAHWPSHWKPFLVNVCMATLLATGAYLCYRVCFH

[3] = target: T2, Tyrosine-protein phosphatase non-receptor type 1 (Rattus norvegicus) (UniProt P20417); test: Inhibition of PTPase (PTP1B) activity in rat hepatic membrane at 50 uM concentration, using pNPP as the substrate; assay type: cell membranes; conditions: Liver
T2 sequence (whole entry): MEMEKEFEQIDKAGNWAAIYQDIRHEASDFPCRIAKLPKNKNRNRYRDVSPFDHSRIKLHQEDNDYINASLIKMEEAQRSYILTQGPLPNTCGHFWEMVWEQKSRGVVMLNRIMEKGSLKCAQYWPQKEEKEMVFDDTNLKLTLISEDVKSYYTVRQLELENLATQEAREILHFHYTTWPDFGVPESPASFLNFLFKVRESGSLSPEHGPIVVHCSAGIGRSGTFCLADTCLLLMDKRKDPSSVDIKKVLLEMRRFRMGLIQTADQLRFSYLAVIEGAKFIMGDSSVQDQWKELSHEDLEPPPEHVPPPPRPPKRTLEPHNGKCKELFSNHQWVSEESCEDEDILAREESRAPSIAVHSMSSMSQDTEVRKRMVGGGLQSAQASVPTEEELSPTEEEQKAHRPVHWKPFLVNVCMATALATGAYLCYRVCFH
In short: (§2)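 Liver membranes from male Sprague-Dawley rats (100-150 g), about 30 µg protein per well. Preincubated 10 min at 37 °C with compound in 1.25% DMSO in 50 mM HEPES pH 7.4. Then 6.33 mM pNPP for 30 min at 37 °C, stopped with NaOH. p-Nitrophenol read at 410 nm. Run in triplicate. Reported as percent of untreated control.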

[4] = target: T1, Tyrosine-protein phosphatase non-receptor type 1 (Mus musculus); test: Ability to decrease plasma insulin levels in mouse at a dose 100 mg/kg/day; assay type: functional, organism-based; in short: as §1
[5] = target: T3, Tyrosine-protein phosphatase non-receptor type 1 (Rattus norvegicus, UniProt P20417); test: Inhibition of PTPase activity using recombinant r-PTP1B and IR-triphosphopeptide as substrate; ND is no data.
T3 sequence (P20417 whole entry): T2 sequence (whole entry)
In short: (§3)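 Rat recombinant PTP1B in 33 mM TRIS-HCl, 2 mM EDTA, 50 mM β-mercaptoethanol, pH 7.4 (about 1000-2000 nmol/min/mg). Preincubated 10 min at 37 °C with or without compound in HEPES buffer pH 7.4. Released phosphate read by malachite green-ammonium molybdate at 650 nm against a phosphate standard. Quadruplicates. IC50 by four-parameter logistic fit.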

[6] = target: T2, Tyrosine-protein phosphatase non-receptor type 1 (Rattus norvegicus); test: Inhibition of Protein-tyrosine phosphatase 1B activity in rat hepatic membrane at a concentration of 50 uM using pNPP as the substrate; assay type: cell membranes; conditions: Liver; in short: as §2
[7] = test system: Mus musculus; test: Evaluated in vivo for their ability to decrease plasma glucose levels in diabetic C57BL/KsJ db/db mouse at a dose 100 mg/kg/day, *p indicates <0.05; assay type: functional
In short: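 Mice dosed orally once daily for 4 days; plasma glucose and insulin measured and expressed as percent change versus a vehicle-treated group (mean ± SE, 4-6 mice/group). NS is generally less than -15% change. Significance is versus vehicle-treated mice.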

[8] = target: T2, Tyrosine-protein phosphatase non-receptor type 1 (Rattus norvegicus); test: Inhibition of PTPase activity using recombinant r-PTP1B as the enzyme and IR-triphosphopeptide as substrate at 50 uM; in short: as §3
[9] = target: T4, Tyrosine-protein phosphatase non-receptor type 1 (Homo sapiens, UniProt P18031); test: Concentration required to inhibit PTPase activity, recombinant Protein Tyrosine Phosphatase 1b as the enzyme; in short: as §3
T4 sequence (P18031 whole entry): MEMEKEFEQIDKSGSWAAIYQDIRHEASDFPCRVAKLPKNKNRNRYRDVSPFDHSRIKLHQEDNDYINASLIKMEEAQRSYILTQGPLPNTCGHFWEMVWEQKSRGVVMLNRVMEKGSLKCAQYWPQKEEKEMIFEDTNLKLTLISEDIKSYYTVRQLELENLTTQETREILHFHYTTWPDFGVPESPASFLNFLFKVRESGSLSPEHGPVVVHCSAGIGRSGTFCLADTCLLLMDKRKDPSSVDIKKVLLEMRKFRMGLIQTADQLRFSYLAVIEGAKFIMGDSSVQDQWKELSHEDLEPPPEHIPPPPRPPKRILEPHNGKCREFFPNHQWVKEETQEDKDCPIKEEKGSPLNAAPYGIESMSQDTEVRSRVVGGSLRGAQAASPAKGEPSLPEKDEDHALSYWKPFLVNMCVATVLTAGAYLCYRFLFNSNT

[10] = target: T3, Tyrosine-protein phosphatase non-receptor type 1; test: Inhibition of PTPase activity using recombinant r-PTP1B as the enzyme and IR-triphosphopeptide as substrate; in short: as §3

Decrease [2] | inhibition [3] | Decrease [4] | IC50 [10] | SMILES | also measured
Not significant | 23% | Not significant | – | C/C(=C\CC1OC(=O)NC1=O)c1cccc(OCc2nc(-c3ccccc3)oc2C)c1 (centres undefined) | Decrease [1]: 18%; IC50 [5]: Not significant
– | – | – | – | C/C(=C\Cn1oc(=O)[nH]c1=O)c1cccc(OCc2nc(-c3ccccc3)oc2C)c1 (stereo in doubt; 67) | inhibition [6]: 25%
Not significant | 52% | Not significant | – | C/C(=C\Cn1oc(=O)[nH]c1=O)c1cccc(OCc2nc(-c3ccc(OCC(F)(F)F)cc3)oc2C)c1 | Decrease [7]: 44%; IC50 [5]: Not significant
– | 20% | – | – | CC1(COc2ccc(CC3SC(=O)NC3=O)cc2)CCCCC1 (centres undefined) [CIGLITAZONE] | Decrease [1]: 32%
Not significant | 56% | Not significant | – | COc1ccc(/C(=C\Cn2oc(=O)[nH]c2=O)c2cccc(OCc3nc(-c4ccc(C(F)(F)F)cc4)oc3C)c2)cc1 | inhibition [8]: 34%
– | 57% | – | – | CCCCCCCC/C(=C/Cn1oc(=O)n(CC(=O)O)c1=O)c1cccc(OCc2nc(-c3ccc(C(F)(F)F)cc3)oc2C)c1 | IC50 [9]: 0.16 µM
Not significant | 51% | Not significant | – | Cc1oc(-c2ccc(C(F)(F)F)cc2)nc1COc1cccc(C2(C)CC2Cn2oc(=O)[nH]c2=O)c1 (centres undefined) | inhibition [8]: 1%
– | – | – | 4.1 µM | C/C(=C\Cn1oc(=O)[nH]c1=O)c1cccc(OCc2cc(C(F)(F)F)cc(C(F)(F)F)c2)c1 | –
Not significant | – | Not significant | 13 µM | C/C(=C\CN1CC(=O)NC1=O)c1cccc(OCc2nc(-c3ccc(C(F)(F)F)cc3)oc2C)c1 | –
– | 31% | – | – | Cc1oc(-c2ccc(C(F)(F)F)cc2)nc1COc1ccc2c(c1)C=C/C2=C\Cn1oc(=O)[nH]c1=O | inhibition [8]: 83%
Not significant | 38% | Not significant | – | C/C(=C\C(C)n1oc(=O)[nH]c1=O)c1cccc(OCc2nc(-c3ccc(C(F)(F)F)cc3)oc2C)c1 (centres undefined) | Decrease [1]: 16%
Not significant | 32% | Not significant | 19 µM | C/C(=C\Cn1oc(=O)[nH]c1=O)c1cccc(OCc2coc(-c3ccc(C(F)(F)F)cc3)n2)c1 | –
– | 17% | – | 3 µM | C/C(=C\Cn1oc(=O)[nH]c1=O)c1cccc(OCc2noc(-c3ccccc3)n2)c1 | –
– | 49% | – | – | COc1cc(OCc2nc(-c3ccc(C(F)(F)F)cc3)oc2C)cc(/C(C)=C/Cn2oc(=O)[nH]c2=O)c1 | inhibition [8]: 12%
– | 20% | – | 16 µM | C/C(=C\Cn1oc(=O)[nH]c1=O)c1cccc(OCc2ccc3c(Cl)cccc3c2)c1 | –
– | 29% | – | – | C/C(=C\Cc1nnn[nH]1)c1cccc(OCc2nc(-c3ccc(OC(F)(F)F)cc3)oc2C)c1 | IC50 [9]: 13 µM

Decrease [2] | inhibition [3] | Decrease [4] | IC50 [10] | SMILES | also measured
– | 64% | – | – | CCCCCCCCC(=CCn1oc(=O)n(CC(=O)O)c1=O)c1cccc(OCc2nc(-c3ccc(C(F)(F)F)cc3)oc2C)c1 | IC50 [9]: 0.12 µM
Not significant | 33% | Not significant | – | Cc1oc(-c2ccc(Cl)cc2)nc1COc1cccc(/C=C/C(C)n2oc(=O)[nH]c2=O)c1 (centres undefined) | Decrease [1]: 20%; IC50 [5]: Not significant
– | 62% | – | 13 µM | CCCC/C(=C\Cn1oc(=O)[nH]c1=O)c1cccc(Oc2ccc(C)cc2)c1 | –
– | 62% | – | 10 µM | CCCC/C(=C\Cn1oc(=O)[nH]c1=O)c1cccc(Oc2ccc(OC)cc2)c1 | –
Not significant | Not significant | Not significant | 43 µM | C/C(=C\Cn1oc(=O)[nH]c1=O)c1ccccc1OCc1nc(-c2ccc(C(F)(F)F)cc2)oc1C | –
– | – | – | – | C/C(=C\Cn1oc(=O)[nH]c1=O)c1cccc(OCc2nc(-c3ccccc3)oc2C)c1 (stereo in doubt; 49) | inhibition [6]: 35%
– | – | – | 1.3 µM | CCCCc1oc2ccccc2c1Cc1cccc(/C(C)=C/Cn2oc(=O)[nH]c2=O)c1 | –
– | 14% | – | – | Cc1oc(-c2ccc(C(F)(F)F)cc2)nc1COc1ccc2oc(Cn3oc(=O)[nH]c3=O)cc2c1 | IC50 [5]: Not significant
Not significant | 37% | Not significant | – | C/C(=C\CC1OC(=O)NC1=O)c1cccc(OCc2nc(-c3ccc(OCC(F)(F)F)cc3)oc2C)c1 (centres undefined) | Decrease [1]: inactive; IC50 [5]: Not significant
– | 63% | – | – | CCCC/C(=C\Cn1oc(=O)n(CC(=O)O)c1=O)c1cccc(Oc2cc(Cl)cc(Cl)c2)c1 | IC50 [9]: 1.3 µM
– | 63% | – | 2 µM | CCCC/C(=C\Cn1oc(=O)[nH]c1=O)c1cccc(Oc2ccccc2)c1 | –
– | 31% | – | – | CCCC/C(=C\Cn1oc(=O)n(CC(=O)O)c1=O)c1cccc(OCc2cc(Cl)cc(Cl)c2)c1 | IC50 [9]: 48 µM
Not significant | 23% | Not significant | – | Cc1oc(-c2ccccc2)nc1COc1cccc(C#CC(C)n2oc(=O)[nH]c2=O)c1 (centres undefined) | –
– | 64% | – | 12 µM | C/C(=C\Cn1oc(=O)[nH]c1=O)c1cccc(COc2cc(C(F)(F)F)cc(C(F)(F)F)c2)c1 | –
Not significant | 45% | Not significant | 24 µM | C/C(=C\Cn1oc(=O)[nH]c1=O)c1cccc(OCCc2nc(-c3ccccc3)oc2C)c1 | Decrease [1]: 38%
Not significant | 66% | Not significant | – | Cc1oc(-c2ccc(C(F)(F)F)cc2)nc1COc1cccc(/C(=C/Cn2oc(=O)[nH]c2=O)C2CCCCC2)c1 | inhibition [8]: 49%

SMILES | Decrease [2] | inhibition [3] | Decrease [4] | IC50 [10] | also measured
C/C(Cn1oc(=O)[nH]c1=O)=C(/C)c1cccc(OCc2nc(-c3ccc(C(F)(F)F)cc3)oc2C)c1 | – | 47% | – | – | Decrease [1]: 20%
C/C(=C\Cn1oc(=O)[nH]c1=O)c1ccc2oc(Cc3nc(-c4ccc(C(F)(F)F)cc4)oc3C)cc2c1 | – | 57% | – | – | inhibition [8]: 53%; Decrease [7]: 31%
Cc1oc(-c2ccc(C(F)(F)F)cc2)nc1COc1cccc(CCCn2oc(=O)[nH]c2=O)c1 | Not significant | 54% | Not significant | – | inhibition [8]: 4.3%; Decrease [7]: 21%
